# ChEMBL document CHEMBL4138248, “Discovery of naphtho[1,2-d]oxazole derivatives as potential anti-HCV agents through inducing heme oxygenase-1 expression” (Eur J Med Chem, 2018)
# Experiments:
# Hepatitis C virus [1] = test: Antiviral activity against HCV infected in human Ava5 cells assessed as inhibition of viral RNA replication at 5 uM after 3 days by RT-qPCR method relative to control; type: functional, Hepacivirus hominis; settings: Ava5, 72 h
# Procedure, shortened: (§1)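 Ava5 replicon cells were exposed to 5 or 20 μM for 3 days, starting from 10 mM DMSO stocks diluted in medium. HCV RNA was quantified by RT-qPCR against gapdh and expressed as % inhibition relative to untreated control. Ribavirin was the reference drug. Mean ± SD of three independent experiments.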
# Hepatitis C virus [2] = test: Antiviral activity against HCV infected in human Ava5 cells assessed as inhibition of viral RNA replication at 20 uM after 3 days by RT-qPCR method relative to control; type: functional, Hepacivirus hominis; settings: Ava5, 72 h; procedure, shortened: as §1
# [3] = Cytotoxicity against human Ava5 cells assessed as cell viability at 20 uM after 72 hrs by XTT assay relative to control; type: cell-based; settings: read-out: Activity
# Procedure, shortened: (§2)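 XTT viability assay run alongside the antiviral assays. Ava5 cells were plated at 5×10^3 per well and exposed to 20 or 200 μM for 72 h at 37 °C in humidified 5% CO₂. Viability is expressed as % of untreated cells.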
# [4] = Cytotoxicity against human Ava5 cells assessed as cell viability at 200 uM after 72 hrs by XTT assay relative to control; type: cell-based; settings: read-out: Activity; procedure, shortened: as §2
# Hepatitis C virus [5] = test: Antiviral activity against HCV infected in human Ava5 cells assessed as inhibition of viral RNA replication after 3 days by RT-qPCR method; type: functional, organism-based, Hepacivirus hominis; settings: Ava5, 72 h
# Procedure, shortened: (§3)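 Ava5 cells (Huh-7 hepatoma cells carrying an HCV replicon, grown in DMEM/10% FBS with 1 mg·mL⁻¹ G418) were treated for 3 days with a range of concentrations. HCV RNA was measured by RT-qPCR and normalized to cellular gapdh mRNA. Values are mean ± SD of three independent experiments, each in triplicate.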
# [6] = Cytotoxicity against human Ava5 cells assessed as decrease in cell viability after 72 hrs by XTT assay; type: cell-based
# Procedure, shortened: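 XTT assay on […] Ava5 cells at 5×10^3 per well with serial dilutions for 72 h at 37 °C in 5% CO₂. CC50 is the concentration giving 50% growth inhibition.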
# [7] = Selectivity index, ratio of CC50 for human Ava5 cells to IC50 for HCV; type: toxicity; settings: read-out: Ratio CC50/IC50
# Procedure, shortened: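 SI = CC50/IC50. CC50 comes from 72 h XTT in […] Ava5 cells. IC50 is the concentration giving 50% inhibition of HCV, measured by RT-qPCR after 3 days in Ava5 cells.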
# Hepatitis C virus [8] = test: Antiviral activity against HCV Con1 infected in human Ava5 cells assessed as inhibition of viral RNA replication after 3 days by RT-qPCR method; type: functional, organism-based, Hepacivirus hominis; settings: isolate Con1, Ava5, 72 h; procedure, shortened: as §3
# Hepatitis C virus [9] = test: Antiviral activity against HCV infected in human Huh7 cells assessed as inhibition of viral RNA replication after 3 days by RT-qPCR method; type: functional, organism-based, Hepacivirus hominis; settings: Huh-7, 72 h
Compound,inhibition at 5 µM (Hepatitis C virus [1]) [%],inhibition at 20 µM (Hepatitis C virus [2]) [%],"viability at 72 h, 20 µM [3] [%]","viability at 72 h, 200 µM [4] [%]",IC50 (Hepatitis C virus [5]) [µM],CC50 at 72 h [6] [µM],selectivity ratio [7],EC50 (Hepatitis C virus [8]) [µM],EC50 (Hepatitis C virus [9]) [µM]
CN(c1ccccc1)c1cc2oc(-c3ccco3)nc2c2ccccc12,2.9,3.54,88.8,40.6,,,,,
c1ccc(Nc2cc3oc(-c4ccccc4)nc3c3ccccc23)cc1,3.51,4.28,87,25.5,,,,,
COc1ccc(-c2nc3c(cc(Nc4ccc(Cl)cc4)c4ccccc43)o2)cc1,4.5,8.5,83.7,23.4,,,,,
COc1ccc(Nc2cc3oc(-c4ccccc4)nc3c3ccccc23)cc1,75.5,86.7,92.7,37.1,3.27,158,48.4,,
CN(c1ccccc1)c1cc2oc(-c3ccccc3)nc2c2ccccc12,1.5,2.31,82.3,25.5,,,,,
CN(c1ccccc1)c1cc2oc(-c3ccc(Cl)cc3)nc2c2ccccc12,4.2,5.12,94.7,29.6,,,,,
COc1ccc(N(C)c2cc3oc(-c4ccc(Cl)cc4)nc3c3ccccc23)cc1,2.4,2.65,94.7,29.6,,,,,
COc1ccc(-c2nc3c(cc(N(C)c4ccc(OC)cc4)c4ccccc43)o2)cc1,5.6,8.5,73.6,56.3,,,,,
CN(c1ccc(Cl)cc1)c1cc2oc(-c3ccccc3)nc2c2ccccc12,1.2,1.21,81,25.5,,,,,
COc1ccc(-c2nc3c(cc(N(C)c4ccccc4)c4ccccc43)o2)cc1,2.5,3.21,69.2,54,,,,,
Clc1ccc(Nc2cc3oc(-c4ccccc4)nc3c3ccccc23)cc1,1.2,3.53,107,93,,,,,
c1ccc(Nc2cc3oc(-c4ccco4)nc3c3ccccc23)cc1,1.8,2.53,81.2,31.5,,,,,
COc1ccc(-c2nc3c(cc(Nc4ccccc4)c4ccccc43)o2)cc1,3.7,5.31,86.3,68.5,,,,,
Clc1ccc(Nc2cc3oc(-c4ccco4)nc3c3ccccc23)cc1,3.2,4.51,83.5,28.9,,,,,
Cc1ccc2nc(Nc3ccc([N+](=O)[O-])cc3)sc2c1,,,,,,,,8,
COc1ccc(N(C)c2cc3oc(-c4ccco4)nc3c3ccccc23)cc1,2.5,31.5,49.5,32.3,,,,,
COc1ccc(Nc2cc3oc(-c4ccc(Cl)cc4)nc3c3ccccc23)cc1,3.2,35.6,103,98.2,,,,,
COc1ccc(Nc2cc3oc(-c4ccc(OC)cc4)nc3c3ccccc23)cc1,3.2,5.6,63.4,28.5,,,,,
COc1cc(NCc2cc3ccccc3oc2=O)cc(OC)c1OC,,,,,,,,,12
Clc1ccc(Nc2cc3oc(-c4ccc(Cl)cc4)nc3c3ccccc23)cc1,8.1,55.2,60.2,27.5,17.8,83.7,4.71,,
CN(c1ccc(Cl)cc1)c1cc2oc(-c3ccc(Cl)cc3)nc2c2ccccc12,1.1,2.56,86.4,30.2,,,,,
Clc1ccc(-c2nc3c(cc(Nc4ccccc4)c4ccccc43)o2)cc1,2.5,3.33,99.9,62.4,,,,,
COc1ccc(N(C)c2cc3oc(-c4ccccc4)nc3c3ccccc23)cc1,3.4,3.51,83.6,27.5,,,,,
CN(c1ccc(Cl)cc1)c1cc2oc(-c3ccco3)nc2c2ccccc12,2.7,3.12,73,26.5,,,,,
NC(=O)c1ncn([C@@H]2O[C@H](CO)[C@@H](O)[C@H]2O)n1 [RIBAVIRIN],31.2,65.7,71.4,26.8,13.2,106,8.08,,
COc1ccc(-c2nc3c(cc(N(C)c4ccc(Cl)cc4)c4ccccc43)o2)cc1,2.5,6.5,107,93,,,,,
